Source: ChEMBL document CHEMBL1255431, “Inhibitors of Leishmania GDP-mannose pyrophosphorylase identified by high-throughput screening of small-molecule chemical library” (Antimicrob Agents Chemother, 2010)
pIC50: −log10 of the molar value. The source made the active and inactive calls. The calls are words filed in the database; no cut-off is given here.

Columns and labels:
Leishmania major [1] = assay: Antileishmanial activity Leishmania major V121 promastigotes infected in mouse bone marrow-derived macrophage assessed as mild inhibition of cell invasion at 30 uM after 48 hrs by microscopy; type: functional, organism-based
[2] = Inhibition of Leishmania major recombinant GDP-mannose pyrophosphorylase expressed in Escherichia coli […] by fluorescence assay
Procedure, shortened: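 Recombinant His6-tagged L. major GDP-MP, expressed in E. coli BL21(DE3)pLysS and purified on Talon resin. Buffer: 25 mM Tris-HCl pH 7.5, 4 mM MgCl2, 150 mM NaCl, 0.02% Tween 20, 0.4 mg/ml OVA. Final 5 μM M-1-P and 1.3 μM GTP, with inorganic pyrophosphatase coupling. Pi detected by MDCC phosphate sensor, Ex430/Em480, read each minute for 10 min.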

Leishmania major [3] = assay: Antileishmanial activity Leishmania major V121 amastigotes; type: functional, organism-based
Procedure, shortened: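 Ex vivo amastigotes purified from lesions of L. major-infected CBA nu/nu mice, resuspended in M199. Exposed 24 h to 2-fold dilutions from 100 μM to 49 nM. 10^6 parasites per well, in duplicate. Viability by CellTiter blue, read at 550 nm with 630 nm reference. IC50 against nontreated controls.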

Leishmania major [4] = assay: Antileishmanial activity Leishmania major V121 amastigotes infected in mouse bone marrow-derived macrophage assessed as mild inhibition of cell invasion at 30 uM after 48 hrs by microscopy; type: functional, organism-based
Leishmania major [5] = assay: Antileishmanial activity Leishmania major V121 promastigotes infected in mouse bone marrow-derived macrophage assessed as inhibition of cell invasion after 48 hrs by microscopy; type: functional, organism-based
Leishmania major [6] = assay: Antileishmanial activity Leishmania major V121 amastigotes isolated from infected […] CBA nu/nu after 48 hrs by microscopy; type: functional, organism-based
Leishmania major [7] = assay: Antileishmanial activity Leishmania major V121 amastigotes infected in mouse bone marrow-derived macrophage assessed as inhibition of parasite proliferation after 48 hrs by Giemsa staining; type: functional, organism-based
Procedure, shortened: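 Intracellular proliferation format in mouse bone marrow-derived macrophages, with amastigotes used for infection. Infected cells on duplicate coverslips exposed to compound for 48 h, then washed, methanol-fixed and Giemsa-stained. Percentage of infected cells counted microscopically.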

Leishmania major [8] = assay: Antileishmanial activity Leishmania major V121 amastigotes isolated from infected […] CBA nu/nu at 10 to 40 uM after 48 hrs by microscopy; type: functional, organism-based
Leishmania major [9] = assay: Antileishmanial activity Leishmania major V121 amastigotes infected in mouse bone marrow-derived macrophage assessed as inhibition of cell invasion after 48 hrs by microscopy; type: functional, organism-based
Leishmania major [10] = assay: Antileishmanial activity Leishmania major V121 promastigotes infected in mouse bone marrow-derived macrophage assessed as complete inhibition of cell invasion at 30 uM after 48 hrs by microscopy; type: functional, organism-based
[11] = Cytotoxicity against HFF by Cell titer blue assay; type: cell-based; conditions: human, HFF cells
Procedure, shortened: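 Primary human foreskin fibroblasts grown in DMEM with 10% HI-FBS, 37°C, 5% CO2. Compound toxicity measured by CellTiter blue viability, concentrations up to 100 μM.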

[12] = Cytotoxicity against mouse bone marrow-derived macrophages at 30 uM after 48 hrs by Cell titer blue assay; type: cell-based; conditions: macrophage
Leishmania major [13] = assay: Antileishmanial activity Leishmania major V121 amastigotes isolated from infected […] CBA nu/nu at 10 to 30 uM after 48 hrs by microscopy; type: functional, organism-based
Leishmania major [14] = assay: Antileishmanial activity Leishmania major V121 promastigotes infected in mouse bone marrow-derived macrophage assessed as inhibition of cell invasion at 10 uM after 48 hrs by microscopy; type: functional, organism-based
Leishmania major [15] = assay: Antileishmanial activity Leishmania major V121 amastigotes infected in mouse bone marrow-derived macrophage assessed as complete inhibition of cell invasion at 30 uM after 48 hrs by microscopy; type: functional, organism-based

Compound | pIC50 [2] | pIC50 (Leishmania major [3]) | inhibition (Leishmania major [1]) | pIC50 (Leishmania major [7]) | CC50 [11] | also measured
COc1ccc(-c2nnc3sc(-c4ccc(F)cc4)nn23)cc1 | 5.35 | < 4.00 | Active |  |  | 
COc1ccc2c(=O)c(C(=O)O)csc2c1 | 5.08 | < 4.00 | Active |  |  | 
CCn1nc(C)cc1-c1nnc2sc(-c3ccc(C)cc3)nn12 | 5.86 | 4.05 | Active |  | > 100 µM | Activity [12]: Toxic
Cc1ccc2c(n1)[nH]c1ccccc12 | 5.26 | 4.01 | Active | < 4.52 | > 100 µM | 
COc1ccc(CCC2=Nc3ccccc3S(=O)(=O)N2)cc1 | 5.27 |  | Active |  |  | 
Cc1cc(C)nc(SCc2nn3c(-c4ccccc4)nnc3s2)n1 | 5.40 | < 4.00 | Active |  |  | 
CCn1nc(C)cc1-c1nnc2sc(Cc3c(F)cccc3Cl)nn12 | 5.98 | < 4.00 | Active |  |  | 
CCOC(=O)C/C(=N/O)c1nnn[nH]1 | 5.14 | < 4.00 | Active |  |  | 
CCCc1cc(-c2nn3c(-c4ccccc4)nnc3s2)n(CC)n1 | 5.90 | < 4.00 | Active |  |  | 
Cc1ccc(/C=C2/C(=O)NN(c3ccc(F)cc3)C2=O)o1 | 4.97 | 4.04 | Active | < 4.52 | > 100 µM | 
Fc1cccc(Cl)c1Cc1nn2c(-c3ccccc3)nnc2s1 | 5.53 | < 4.00 | Active |  |  | 
COc1ccc(-c2csc3c2C2=NCCN2C=N3)cc1OC | 5.12 | < 4.00 | Active |  |  | 
CN1CCN(c2ccnc3cc(Cl)ccc23)CC1 |  | < 4.00 | Active |  |  | 
Cc1ccccc1Cc1nnc2sc(-c3ccc(Cl)cc3)nn12 | 5.96 | < 4.00 | Active |  |  | 
Clc1ccc(C2=NN3C(c4ccccc4)=NNC3S2)c(Cl)c1 (stereo not given) | 5.53 | < 4.00 | Active |  |  | 
CCc1nnc(N2C(=O)C3C4C=CC(C4)C3C2=O)s1 (stereo not given) | 5.45 | < 4.00 | Active |  |  | 

The remaining compounds from weak to strong by pIC50 (Leishmania major [3]), led by results:

pIC50 [2] | pIC50 (Leishmania major [3]) | Compound | inhibition (Leishmania major [1]) | pIC50 (Leishmania major [7]) | CC50 [11] | also measured
6.31 | 4.11 | c1ccc2c(-c3cnc4n3CCS4)c[nH]c2c1 | Active | < 4.52 | > 100 µM | inhibition (Leishmania major [15]): Active
5.39 | 4.13 | CN(C)Cc1c(O)ccc2c(=O)c(-c3cnn(-c4ccccc4)c3)coc12 | Active | < 4.52 | > 100 µM | 
 | 4.15 | Cc1ccc(C(=O)N2CCN(c3ccnc4cc(Cl)ccc34)CC2)cc1 | Active | < 4.52 |  | inhibition (Leishmania major [5]): Dose-dependent effect; Activity (Leishmania major [13]): Active; inhibition (Leishmania major [9]): Dose-dependent effect; inhibition (Leishmania major [14]): inactive
6.24 | 4.21 | CC(C)(C)c1ccc(CN2CCN(c3ccnc4cc(Cl)ccc34)CC2)cc1 |  | 4.66 | > 100 µM | inhibition (Leishmania major [4]): Active; inhibition (Leishmania major [5]): Dose-dependent effect; Activity (Leishmania major [6]): Active; inhibition (Leishmania major [7]): Dose-dependent effect; Activity (Leishmania major [8]): Active; inhibition (Leishmania major [9]): Dose-dependent effect; inhibition (Leishmania major [10]): Active
 | 4.21 | Clc1ccc2c(N3CCN(Cc4ccccc4)CC3)ccnc2c1 | Active | < 4.52 |  | inhibition (Leishmania major [5]): Dose-dependent effect; Activity (Leishmania major [13]): Active; inhibition (Leishmania major [9]): Dose-dependent effect
5.61 | 4.28 | COC(=O)c1c(O)c(C#N)c2n(c1=O)CCc1cc(OC)c(OC)cc1-2 | Active | < 4.52 | > 100 µM | inhibition (Leishmania major [15]): Active
 | 4.49 | Clc1ccc2c(N3CCN(Cc4ccc(-c5ccccc5)cc4)CC3)ccnc2c1 | Active | 4.93 | > 100 µM | pIC50 (Leishmania major [5]; V121, 48 h): 4.75
5.24 | 4.60 | Cc1ccc(N2NC(=O)/C(=C/c3cc4c(cc3Cl)OCO4)C2=O)cc1C | Active | < 4.52 | > 100 µM | 
5.81 | 4.63 | Cc1ccc2[nH]c(CCC3CCCCC3)nc2c1 | Active |  | > 100 µM | Activity [12]: Toxic
 | 5.80 | C[C@@H]1[C@H](O)[C@@H](C)/C=C/C=C/C=C/C=C/C=C/C=C/C=C/[C@H](O[C@@H]2O[C@H](C)[C@@H](O)[C@H](N)[C@@H]2O)C[C@@H]2O[C@](O)(C[C@@H](O)C[C@@H](O)[C@H](O)CC[C@@H](O)C[C@@H](O)CC(=O)O[C@H]1C)C[C@H](O)[C@H]2C(=O)O [AMPHOTERICIN B] |  | 6.30 |  | 
